Compound activity from PubChem BioAssay.
An excerpt weighted towards active compounds, which were near 3.8% of everything screened.
KCNK3 inh: human KCNK3 channel inhibitors, primary screen, CHO cells, FluxOR thallium flux, B-score; Potassium channel subfamily K member 3 (Homo sapiens), O14649; FluxOR fluorescence; active compounds read low; B-score at 10 µM; 340,000 tested, 0.84% active; AID 602410, 2012;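 active = B-score under library mean minus 4 SD, starting fluorescence ratio at most library mean plus 5 SD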;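 also: more negative B-score means stronger inhibition of thallium flux through KCNK3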
Target sequence (O14649 whole entry, looked up): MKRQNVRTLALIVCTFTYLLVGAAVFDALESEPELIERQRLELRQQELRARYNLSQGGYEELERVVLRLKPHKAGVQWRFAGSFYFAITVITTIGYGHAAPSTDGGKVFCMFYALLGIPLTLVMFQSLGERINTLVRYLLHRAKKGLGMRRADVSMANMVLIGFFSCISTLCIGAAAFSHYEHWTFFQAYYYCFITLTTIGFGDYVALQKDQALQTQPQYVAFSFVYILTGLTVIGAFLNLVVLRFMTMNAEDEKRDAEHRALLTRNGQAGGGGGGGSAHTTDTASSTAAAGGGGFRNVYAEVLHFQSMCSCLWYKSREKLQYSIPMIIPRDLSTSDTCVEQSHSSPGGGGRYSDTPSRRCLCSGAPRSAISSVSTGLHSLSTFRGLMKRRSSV
KCNK9 block: KCNK9 potassium channel inhibitors, primary screen, HEK293 cells, thallium flux. Potassium channel subfamily K member 9 (Homo sapiens), Q9NPC2. FluxOR thallium flux fluorescence; active compounds read low. B-score at 10 µM. 310,000 tested, 1.2% active. AID 488922, 2010;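 active = ratio B-score over 3 SD below the library mean, with starting fluorescence within 5 SD of its mean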;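 also: negative B-score means less thallium flux so channel inhibition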
Kir21 inh: inhibitors of mouse Kir2.1 inward-rectifier potassium channel; Inward rectifier potassium channel 2 (Mus musculus), P35561; HEK293-Kir2.1, FluxOR thallium flux fluorescence; active compounds read low; B-score at 10 µM; 310,000 tested, 0.85% active;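 active = fluorescence ratio B-score at or below minus 3 SD of library scores, with starting-brightness B-score within 2 SD, cut at about -4.2 in these data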;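 also: channel flux triggered by added potassium and thallium sulfate stimulus; B-score of peak minus minimum fluorescence over baseline after thallium stimulus; more negative B-score means stronger Kir2.1 block with less thallium influx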
hERG protect: hERG rescue from dofetilide block, primary screen, cell-based, CHO-hERG, FluxOR thallium flux, dofetilide IC70; Voltage-gated inwardly rectifying potassium channel KCNH2 (Homo sapiens), Q12809; activation (rescue from dofetilide block), less the hit threshold, % at 10 µM; AID 1511, 2009; 310,000 tested, 0.51% active; dofetilide IC70 present;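 active = activation above the mean of controls blocked by dofetilide plus 5 SD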;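 also: thallium influx through hERG after potassium depolarization seen as dye fluorescence rise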
KCNQ1 pot: potentiators or activators of KCNQ1 channel, primary screen, cell-based, thallium flux, high-throughput; Potassium voltage-gated channel subfamily KQT member 1 (Homo sapiens), P51787; CHO-K1 KCNQ1, thallium flux FluxOR fluorescence; active compounds read high; B-score at 10 µM; 310,000 tested, 0.35% active; AID 2648, 2010;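 active = fluorescence ratio B-score, a plate-corrected score, at least three library SD, with initial intensity B-score within 5 SD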
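System: Stable KCNQ1 CHO-K1 line | Incubation: 90 min dye loading and 20 min compound exposure, both at room temperature | Measure: Ratio B score | Medium: Assay buffer for compound exposure, DMSO matched across wells | Compound dosing: Single-concentration screen | Probe or stimulus: K+/Tl+ depolarizing stimulus | Measured by: Kinetic FluxOR fluorescence, 10 s baseline plus 110 s post-stimulus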
KCNQ1 block: inhibitors of human KCNQ1 channel, primary screen, cell-based, thallium flux, high-throughput; CHO-K1 KCNQ1, FluxOR thallium flux fluorescence; active compounds read high; B-score at 10 µM; 310,000 tested, 1.3% active;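 active = compounds whose thallium flux B-score, printed positive for inhibition, exceeds three library SD while starting fluorescence stays within three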;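 also: channel opened by potassium depolarization with thallium stimulus after 20 min compound exposure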
The depositor's hits bear a star; i = inactive; nt = not tested or not shown.

SMILES	KCNK3 inh	KCNK9 block	Kir21 inh	hERG protect	KCNQ1 pot	KCNQ1 block
CC(C)c1ccccc1NC(=O)CNC(C)c1ccc(F)cc1 (centres undefined)	i	i	-5.51*	-12.3	i	i
Cc1ccc(S(=O)(=O)N(C)C)cc1-n1c(SCC(=O)Nc2ccc(F)cc2Cl)nc2ccccc2c1=O	i	-8.01*	-2.64	-6.8	i	i
O=C(Oc1cccc(NC(=O)c2ccco2)c1)c1ccc(Br)c(S(=O)(=O)N2CCCCC2)c1	i	-7.79*	-0.24	-15.5	i	i
N#CC1=C(N)n2c(s/c(=C\c3ccco3)c2=O)=C(C#N)C1c1ccco1 (centres undefined)	i	i	-0.55	-6.7	i	i
O=C(NNC(=O)c1cc2ccccc2cc1O)NC1CCCCC1	i	i	0.01	-8.2	i	i
CC(=O)Nc1ccc(NC(=O)c2c(C)nn(Cc3ccccc3Cl)c2C)cc1	i	i	0.68	-6.0	i	i
Cc1ccc(NS(=O)(=O)c2ccc(Br)s2)cc1S(=O)(=O)N1CCOCC1	i	i	3	-4.8	i	i
CC(C)(C)c1ccc(NC(=O)NC2CCCc3ccccc32)cc1 (centres undefined)	i	i	-0.91	-4.5	i	6*
COc1ccc(NC(=O)C2=CCN(S(=O)(=O)c3ccccc3)CC2)cc1OC	i	i	0.04	-12.6	i	i
Cc1cccc(NC(=O)CNC(=O)c2cn(Cc3ccccc3)nc2-c2cccnc2)c1C	i	nt	nt	nt	nt	nt
CC(C)COc1ccc(S(=O)(=O)n2cc(F)c(=O)[nH]c2=O)cc1	i	i	0.02	5.0*	i	i
O=[N+]([O-])c1ccc(S(=O)(=O)NCC2CC3CCC2C3)cc1 (centres undefined)	i	i	-0.44	-2.6	i	7*
CCN(C(=O)COC(=O)c1cc(-c2cccc3ccccc23)nc2ccccc12)C1CCS(=O)(=O)C1 (centres undefined)	i	-7.13*	-0.15	-7.4	i	i
O=[N+]([O-])c1cccc(CSc2nnc(Cc3ccccc3)n2-c2ccc(F)cc2)c1	i	i	-5.78*	-7.9	i	i
Oc1c(Br)cc(Br)cc1/C=N/c1nccs1	i	nt	nt	nt	nt	nt
Cc1ccc(-c2csc3ncnc(N4CCN(c5ccccc5O)CC4)c23)cc1	i	i	2.34	-10.9	i	i
Cc1c(C=O)c2ccccc2n1CC(=O)N1CCc2ccccc2C1	i	i	0.75	-10.0	i	i
OCC1(CCCc2ccccc2)CCN(C2CCSCC2)CC1	i	i	-0.7	-12.4	i	i
O=S(=O)(c1ccc(SCc2ccc(Br)cc2)nc1)N1CCCCC1	-10*	nt	nt	nt	nt	nt
CN(C)S(=O)(=O)c1cccc(NC(=O)COC(=O)/C=C/c2ccc([N+](=O)[O-])cc2)c1	i	i	-1	8.1*	i	i
COC(=O)c1ccc(CN2CCN(CCC(C)C)C(CCO)C2)cc1 (centres undefined)	i	i	-0.27	-18.4	i	6*
CCCCCCOc1ccc(/C(C)=N/NC2=NCCN2)cc1	i	i	0.71	-32.2	i	13*
Nc1c(Br)cc(Br)c(N2CCCC2=O)c1Br	i	i	-0.58	-4.5	i	i
O=C(Nc1cccc2c1[nH]c1ccccc12)C(F)(F)F	i	i	2.61	-3.3	i	6*
COc1ccccc1NC(=O)CSCC(=O)N1c2ccccc2CCc2ccccc21	i	-7.06*	-0.69	-10.0	i	i
Cc1cc(SCC(=O)NCCC2=CCCCC2)nc2ccccc12	i	i	-16.1*	-10.9	i	i
